Values after ≈ are worked out from the molar mass of the structure shown.
Legend:
[1] = Selectivity index, ratio of IC50 for african green monkey Vero cells to MIC for Mycobacterium tuberculosis H37Rv ATCC 27294; assay type: functional
[2] = test system: Mycobacterium tuberculosis; assay: Antimycobacterial activity against Mycobacterium tuberculosis H37Rv ATCC 27294 after 7 days by microplate Alamar blue assay; assay type: functional; conditions: H37Rv ATCC 27294, 168 h
How it was run: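 Run in 96-well plates against M. tuberculosis H37Rv using the Alamar Blue read-out. The MIC was taken as the lowest concentration giving >90% growth inhibition.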

[3] = test system: Vero; assay: Cytotoxicity against african green monkey Vero cells after 48 hrs by MTT assay; assay type: cell-based; conditions: Chlorocebus sabaeus
How it was run: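 Vero cells were exposed to compound. The IC50 was taken as the concentration inhibiting 50% of growth relative to an untreated control.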

[4] = test system: Mus musculus; assay: Acute toxicity in mouse assessed as survival at 500 mg/kg, po measured for 7 days; assay type: organism-based; design: dose 500 mg/kg, route oral; conditions: in vivo, 168 h
How it was run: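 Mice given one oral dose of 500 mg/kg, then observed for 7 days. The number of surviving mice was recorded.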

| Compound | Selectivity Index [1] | MIC [2] [µg/mL] | IC50 [3] [µg/mL] | Activity [4] |
| --- | --- | --- | --- | --- |
| COC1CCC(/N=c2\cc3n(-c4ccc(Cl)cc4)c4ccccc4nc-3cc2Nc2cccnc2)CC1 (configuration not stated) | 401 | 0.03 (≈ 0.0588 µM) | 12 (≈ 23.6 µM) | – |
| COC1CCC(/N=c2\cc3n(-c4ccc(Br)cc4)c4ccccc4nc-3cc2Nc2cccnc2)CC1 (configuration not stated) | 30 | 0.062 (≈ 0.112 µM) | 1.88 (≈ 3.39 µM) | – |
| COc1ncccc1Nc1cc2nc3ccccc3n(-c3ccc(F)cc3)c-2c/c1=N\C1CCOCC1 | 1641 | 0.039 (≈ 0.0787 µM) | > 64 | – |
| CC(C)CN1CCC(/N=c2\cc3n(-c4ccc(Cl)cc4)c4ccccc4nc-3cc2Nc2cccnc2)CC1 | 60 | 0.25 (≈ 0.465 µM) | 15.1 (≈ 28 µM) | – |
| CN1CCC(/N=c2\cc3n(-c4ccc(F)cc4)c4ccccc4nc-3cc2Nc2cccnc2)CC1 | 26 | 0.25 (≈ 0.522 µM) | 6.44 (≈ 13.5 µM) | – |
| Cc1ccc(-n2c3c/c(=N\C(C)C)c(Nc4cccnc4)cc-3nc3ccccc32)cc1 | 45 | 0.06 (≈ 0.143 µM) | 2.71 (≈ 6.46 µM) | – |
| Cc1ncccc1Nc1cc2nc3ccccc3n(-c3ccc(F)cc3)c-2c/c1=N\C1CCOCC1 | 2462 | 0.026 (≈ 0.0542 µM) | > 64 | Toxic |
| Clc1ccc(-n2c3c/c(=N\CCN4CCOCC4)c(Nc4cccnc4)cc-3nc3ccccc32)cc1 | 16 | 0.25 (≈ 0.489 µM) | 4.02 (≈ 7.87 µM) | – |
| COc1ncccc1Nc1cc2nc3ccccc3n(-c3ccc(OC(F)(F)F)cc3)c-2c/c1=N\C1CCOCC1 | 4000 | 0.016 (≈ 0.0285 µM) | > 64 | – |
| CC(C)CN1CCC(/N=c2\cc3n(-c4ccc(OC(F)(F)F)cc4)c4ccccc4nc-3cc2Nc2cccnc2)CC1 | 93 | 0.06 (≈ 0.102 µM) | 5.6 (≈ 9.55 µM) | – |
| COc1ncccc1Nc1cc2nc3ccccc3n(-c3ccc(C(F)(F)F)cc3)c-2c/c1=N\C1CCC(OC)CC1 (configuration not stated) | 4000 | 0.016 (≈ 0.0279 µM) | > 64 | Non-toxic |
| Cc1ncccc1Nc1cc2nc3ccccc3n(-c3ccc(F)cc3)c-2c/c1=N\C(C)C | 449 | 0.032 (≈ 0.0731 µM) | 14.4 (≈ 32.8 µM) | – |
| CN1CCC(/N=c2\cc3n(-c4ccc(C(F)(F)F)cc4)c4ccccc4nc-3cc2Nc2cccnc2)CC1 | 83 | 0.125 (≈ 0.236 µM) | 10.4 (≈ 19.6 µM) | – |
| COc1ncccc1Nc1cc2nc3ccccc3n(-c3ccc(Br)cc3)c-2c/c1=N\C(C)C | 1306 | 0.049 (≈ 0.0953 µM) | > 64 | – |
| CC(C)/N=c1\cc2n(-c3ccc(OC(F)(F)F)cc3)c3ccccc3nc-2cc1Nc1cccnc1 | 164 | 0.03 (≈ 0.0613 µM) | 4.93 (≈ 10.1 µM) | – |
| Cc1ccc(Nc2cc3nc4ccccc4n(-c4ccc(F)cc4)c-3c/c2=N\C2CCOCC2)cn1 | 112 | 0.125 (≈ 0.261 µM) | 14 (≈ 29.3 µM) | – |
| Cc1ncccc1Nc1cc2nc3ccccc3n(-c3ccc(Br)cc3)c-2c/c1=N\C(C)C | 635 | 0.062 (≈ 0.124 µM) | 39.4 (≈ 79 µM) | – |
| Cc1ccc(Nc2cc3nc4ccccc4n(-c4ccc(Br)cc4)c-3c/c2=N\C2CCOCC2)cn1 | 493 | 0.044 (≈ 0.0814 µM) | 21.7 (≈ 40.2 µM) | – |
| CC(C)/N=c1\cc2n(-c3ccc(F)cc3)c3ccccc3nc-2cc1Nc1cccnc1 | 208 | 0.03 (≈ 0.0708 µM) | 6.25 (≈ 14.8 µM) | – |
| Cc1ccc(Nc2cc3nc4ccccc4n(-c4ccc(Cl)cc4)c-3c/c2=N\C(C)C)cn1 | 118 | 0.06 (≈ 0.132 µM) | 7.09 (≈ 15.6 µM) | – |
| Cc1ncccc1Nc1cc2nc3ccccc3n(-c3ccc(Cl)cc3)c-2c/c1=N\C1CCOCC1 | 163 | 0.168 (≈ 0.339 µM) | 27.4 (≈ 55.3 µM) | – |
| Cc1ccc(Nc2cc3nc4ccccc4n(-c4ccc(F)cc4)c-3c/c2=N\C(C)C)cn1 | 131 | 0.06 (≈ 0.137 µM) | 7.88 (≈ 18 µM) | – |
| Brc1ccc(-n2c3c/c(=N\C4CCOCC4)c(Nc4cccnc4)cc-3nc3ccccc32)cc1 | 27 | 0.163 (≈ 0.31 µM) | 4.48 (≈ 8.51 µM) | – |
| CC(C)CN1CCC(/N=c2\cc3n(-c4ccc(C(F)(F)F)cc4)c4ccccc4nc-3cc2Nc2cccnc2)CC1 | 450 | 0.06 (≈ 0.105 µM) | 27 (≈ 47.3 µM) | – |
| Clc1ccc(-n2c3c/c(=N\C4CCOCC4)c(Nc4cncc(Br)c4)cc-3nc3ccccc32)cc1 | 1778 | 0.036 (≈ 0.0642 µM) | > 64 | – |
| COc1ncccc1Nc1cc2nc3ccccc3n(-c3ccc(Cl)cc3)c-2c/c1=N\C(C)C | 2133 | 0.03 (≈ 0.0638 µM) | > 64 | – |
| CC(C)/N=c1\cc2n(-c3ccc(C(F)(F)F)cc3)c3ccccc3nc-2cc1Nc1cccnc1 | 655 | 0.03 (≈ 0.0634 µM) | 19.7 (≈ 41.5 µM) | – |
| Cc1ccc(Nc2cc3nc4ccccc4n(-c4ccc(Cl)cc4)c-3c/c2=N\C2CCOCC2)cn1 | 324 | 0.03 (≈ 0.0605 µM) | 9.73 (≈ 19.6 µM) | – |

| Compound | Selectivity Index [1] | MIC [2] [µg/mL] | IC50 [3] [µg/mL] | Activity [4] |
| --- | --- | --- | --- | --- |
| Fc1ccc(-n2c3c/c(=N\CCN4CCOCC4)c(Nc4cccnc4)cc-3nc3ccccc32)cc1 | 30 | 0.5 (≈ 1.01 µM) | 15.1 (≈ 30.5 µM) | – |
| FC(F)(F)c1ccc(-n2c3c/c(=N\CCN4CCOCC4)c(Nc4cccnc4)cc-3nc3ccccc32)cc1 | 159 | 0.125 (≈ 0.23 µM) | 19.9 (≈ 36.5 µM) | – |
| FC(F)(F)Oc1ccc(-n2c3c/c(=N\C4CCOCC4)c(Nc4cccnc4)cc-3nc3ccccc32)cc1 | 2133 | 0.03 (≈ 0.0564 µM) | > 64 | – |
| Fc1ccc(-n2c3c/c(=N\C4CCOCC4)c(Nc4cccnc4)cc-3nc3ccccc32)cc1 | 123 | 0.06 (≈ 0.129 µM) | 7.36 (≈ 15.8 µM) | – |
| FC(F)(F)Oc1ccc(-n2c3c/c(=N\CCN4CCOCC4)c(Nc4cccnc4)cc-3nc3ccccc32)cc1 | 129 | 0.125 (≈ 0.223 µM) | 16.1 (≈ 28.8 µM) | – |
| CN1CCC(/N=c2\cc3n(-c4ccc(Cl)cc4)c4ccccc4nc-3cc2Nc2cccnc2)CC1 | 45 | 0.125 (≈ 0.253 µM) | 5.58 (≈ 11.3 µM) | – |
| COC1CCC(/N=c2\cc3n(-c4ccc(C(F)(F)F)cc4)c4ccccc4nc-3cc2Nc2ccc(C)nc2)CC1 (configuration not stated) | 2089 | 0.016 (≈ 0.0287 µM) | 33.4 (≈ 60 µM) | – |
| Cc1ccc(Nc2cc3nc4ccccc4n(-c4ccc(Br)cc4)c-3c/c2=N\C(C)C)cn1 | 64 | 0.049 (≈ 0.0983 µM) | 3.12 (≈ 6.26 µM) | – |
| Cc1ccc(Nc2cc3nc4ccccc4n(-c4ccc(C(F)(F)F)cc4)c-3c/c2=N\C2CCOCC2)cn1 | 1098 | 0.032 (≈ 0.0604 µM) | 35.1 (≈ 66.3 µM) | – |
| COC1CCC(/N=c2\cc3n(-c4ccc(F)cc4)c4ccccc4nc-3cc2Nc2ccc(C)nc2)CC1 (configuration not stated) | 1067 | 0.06 (≈ 0.118 µM) | > 64 | – |
| COC1CCC(/N=c2\cc3n(-c4ccc(Br)cc4)c4ccccc4nc-3cc2Nc2ccc(C)nc2)CC1 (configuration not stated) | 409 | 0.097 (≈ 0.171 µM) | 39.7 (≈ 69.8 µM) | – |
| CC(C)/N=c1\cc2n(-c3ccccc3)c3ccccc3nc-2cc1Nc1cccnc1 | 66 | 0.06 (≈ 0.148 µM) | 3.93 (≈ 9.69 µM) | – |
| Cc1ncccc1Nc1cc2nc3ccccc3n(-c3ccc(Cl)cc3)c-2c/c1=N\C(C)C | 1164 | 0.055 (≈ 0.121 µM) | > 64 | – |
| COC1CCC(/N=c2\cc3n(-c4ccc(C(F)(F)F)cc4)c4ccccc4nc-3cc2Nc2cccnc2)CC1 (configuration not stated) | 945 | 0.03 (≈ 0.0552 µM) | 28.3 (≈ 52.2 µM) | – |
| CC(C)/N=c1\cc2n(-c3ccc(Br)cc3)c3ccccc3nc-2cc1Nc1cccnc1 | 115 | 0.02 (≈ 0.0413 µM) | 2.3 (≈ 4.75 µM) | – |
| COC1CCC(/N=c2\cc3n(-c4ccc(Cl)cc4)c4ccccc4nc-3cc2Nc2cncc(Br)c2)CC1 (configuration not stated) | 1231 | 0.052 (≈ 0.0883 µM) | > 64 | – |
| CSc1ccc(-n2c3c/c(=N\C(C)C)c(Nc4cccnc4)cc-3nc3ccccc32)cc1 | 37 | 0.05 (≈ 0.111 µM) | 1.83 (≈ 4.05 µM) | – |
| COC1CCC(/N=c2\cc3n(-c4ccc(C(F)(F)F)cc4)c4ccccc4nc-3cc2Nc2cccnc2C)CC1 (configuration not stated) | 5818 | 0.011 (≈ 0.0197 µM) | > 64 | – |
| Cc1ccc(Nc2cc3nc4ccccc4n(-c4ccc(C(F)(F)F)cc4)c-3c/c2=N\C(C)C)cn1 | 1147 | 0.03 (≈ 0.0615 µM) | 34.4 (≈ 70.6 µM) | – |
| CN1CCC(/N=c2\cc3n(-c4ccc(OC(F)(F)F)cc4)c4ccccc4nc-3cc2Nc2cccnc2)CC1 | 18 | 0.25 (≈ 0.459 µM) | 4.48 (≈ 8.23 µM) | – |
| Clc1ccc(-n2c3c/c(=N\C4CCOCC4)c(Nc4cccnc4)cc-3nc3ccccc32)cc1 | 83 | 0.03 (≈ 0.0622 µM) | 2.5 (≈ 5.19 µM) | – |
| FC(F)(F)c1ccc(-n2c3c/c(=N\C4CCOCC4)c(Nc4cccnc4)cc-3nc3ccccc32)cc1 | 512 | 0.125 (≈ 0.242 µM) | > 64 | – |
| COC1CCC(/N=c2\cc3n(-c4ccc(F)cc4)c4ccccc4nc-3cc2Nc2cccnc2)CC1 (configuration not stated) | 533 | 0.12 (≈ 0.243 µM) | > 64 | – |
| Cc1ncccc1Nc1cc2nc3ccccc3n(-c3ccc(C(F)(F)F)cc3)c-2c/c1=N\C(C)C | 4571 | 0.014 (≈ 0.0287 µM) | > 64 | – |
| COc1ncccc1Nc1cc2nc3ccccc3n(-c3ccc(OC(F)(F)F)cc3)c-2c/c1=N\C(C)C | 2286 | 0.028 (≈ 0.0539 µM) | > 64 | – |
| COC1CCC(/N=c2\cc3n(-c4ccc(OC(F)(F)F)cc4)c4ccccc4nc-3cc2Nc2cccnc2)CC1 (configuration not stated) | 151 | 0.03 (≈ 0.0536 µM) | 4.52 (≈ 8.08 µM) | – |
| CC(C)CN1CCC(/N=c2\cc3n(-c4ccc(F)cc4)c4ccccc4nc-3cc2Nc2cccnc2)CC1 | 242 | 0.125 (≈ 0.24 µM) | 30.3 (≈ 58.1 µM) | – |

Reference: ChEMBL document CHEMBL2176968, “Identification of less lipophilic riminophenazine derivatives for the treatment of drug-resistant tuberculosis” (J Med Chem, 2012)
